ChEMBL document CHEMBL1150340, “Synthesis of 5'-functionalized nucleosides: S-Adenosylhomocysteine analogues with the carbon-5' and sulfur atoms replaced by a vinyl or halovinyl unit” (Bioorg Med Chem, 2008)

Tests used:
[1] = target: Adenosylhomocysteinase (Homo sapiens) (UniProt P23526); experiment: Inhibition of human S-adenosyl-L-homocysteine hydrolase at 281 uM after 0.5 hrs
How it was run: (§1)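 Human AdoHcy hydrolase (204 nM) was preincubated with inhibitor in buffer A (50 mM, pH 7.2, 1 mM EDTA) at 22 °C, for 0.5 h or 4 h. Residual activity was then read in the synthetic direction: an aliquot was diluted into buffer A with 0.5 mM Ado and 0.5 mM Hcy, held 12 min at 37 °C, and stopped with HClO₄. Duplicates were averaged.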

[2] = target: Adenosylhomocysteinase (Homo sapiens) (UniProt P23526); experiment: Inhibition of human S-adenosyl-L-homocysteine hydrolase after 20 mins
[3] = target: Adenosylhomocysteinase (Homo sapiens) (UniProt P23526); experiment: Inhibition of human S-adenosyl-L-homocysteine hydrolase at 281 uM after 4 hrs; how it was run: as §1

Chain of Adenosylhomocysteinase (Homo sapiens) (P23526 2-432 limits assumed): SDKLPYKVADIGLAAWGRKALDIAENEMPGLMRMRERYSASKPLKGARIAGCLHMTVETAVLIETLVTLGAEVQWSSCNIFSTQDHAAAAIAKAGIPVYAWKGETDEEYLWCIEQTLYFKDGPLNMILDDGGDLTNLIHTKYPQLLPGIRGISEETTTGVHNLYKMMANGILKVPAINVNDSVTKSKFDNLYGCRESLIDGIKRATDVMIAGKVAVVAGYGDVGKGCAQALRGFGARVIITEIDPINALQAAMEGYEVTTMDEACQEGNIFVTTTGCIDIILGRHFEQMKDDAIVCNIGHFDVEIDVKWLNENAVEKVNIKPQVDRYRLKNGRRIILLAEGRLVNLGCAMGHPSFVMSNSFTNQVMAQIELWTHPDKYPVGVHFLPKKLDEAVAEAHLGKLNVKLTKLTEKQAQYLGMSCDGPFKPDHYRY

Row | SMILES | inhibition [1] [%] | inhibition [2] [%] | inhibition [3] [%]
1 | CCOC(=O)CCC/C(F)=C\[C@H]1O[C@@H](n2cnc3c(N)ncnc32)[C@H](O)[C@@H]1O | 14.1 |  | 
2 | COC(=O)CC/C=C\[C@H]1O[C@@H](n2cnc3c(N)ncnc32)[C@H](O)[C@@H]1O | 68.1 |  | 
3 | CCOC(=O)/C=C/C=C/[C@H]1O[C@@H](n2cnc3c(N)ncnc32)[C@H](O)[C@@H]1O |  | 96.4 | 
4 | CCOC(=O)/C=C/C=C\[C@H]1O[C@@H](n2cnc3c(N)ncnc32)[C@H](O)[C@@H]1O |  | 98.2 | 
5 | Nc1ncnc2c1ncn2[C@@H]1O[C@H](/C=C/CCCC(=O)O)[C@@H](O)[C@H]1O | 28.5 |  | 92.4
6 | Nc1ncnc2c1ncn2[C@@H]1O[C@H](/C=C(/F)CCCC(=O)O)[C@@H](O)[C@H]1O | 15.2 |  | 35.2
7 | CCOC(=O)CCC/C=C/[C@H]1O[C@@H](n2cnc3c(N)ncnc32)[C@H](O)[C@@H]1O | 81 |  | 
8 | Nc1ncnc2c1ncn2[C@@H]1O[C@H](/C=C\CCC(=O)O)[C@@H](O)[C@H]1O | 50.5 |  | 95.5
